The target of series [1] is DYRK1A (Homo sapiens, UniProt Q13627). Briefly: Human kinome profiling, DYRK1A. It is filed as biochemical. Particulars: 100 nmol/L.
The test system of series [2] is liver, adipose, muscle and kidney tissue. Kind of series: Proliferation. The class given is in vivo, mouse. The following applies: 3-week treatment, 0.25 mg/kg/BW i.p. Put shortly:
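Male NSG mice (8–10 weeks old) carried human islet kidney-capsule grafts. From 1 week post-graft they received test compound i.p. at 0.25 mg/kg in 50% DMSO or vehicle, twice weekly for 3 weeks. BrdU was then given at 100 mg/kg i.p. for 3 days, and mice were killed 6 h after the last dose. BrdU+ nuclei were counted in liver and muscle (≥3,000 cells) and in visceral/subcutaneous adipose (1,000–2,000 cells).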

For series [3], the target named is CLK3 (Homo sapiens, UniProt P49761). Kind of series: Human kinome profiling, CLK3. It is filed as biochemical. An outline of the steps: (§1)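 Human kinases profiled by commercial providers under their standard protocols; ATP within 15 μmol/L of the apparent KM for each enzyme.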
The target in series [4] is T1, DYRK2 (Homo sapiens, UniProt Q92630).
T1 sequence (Q92630 1-601): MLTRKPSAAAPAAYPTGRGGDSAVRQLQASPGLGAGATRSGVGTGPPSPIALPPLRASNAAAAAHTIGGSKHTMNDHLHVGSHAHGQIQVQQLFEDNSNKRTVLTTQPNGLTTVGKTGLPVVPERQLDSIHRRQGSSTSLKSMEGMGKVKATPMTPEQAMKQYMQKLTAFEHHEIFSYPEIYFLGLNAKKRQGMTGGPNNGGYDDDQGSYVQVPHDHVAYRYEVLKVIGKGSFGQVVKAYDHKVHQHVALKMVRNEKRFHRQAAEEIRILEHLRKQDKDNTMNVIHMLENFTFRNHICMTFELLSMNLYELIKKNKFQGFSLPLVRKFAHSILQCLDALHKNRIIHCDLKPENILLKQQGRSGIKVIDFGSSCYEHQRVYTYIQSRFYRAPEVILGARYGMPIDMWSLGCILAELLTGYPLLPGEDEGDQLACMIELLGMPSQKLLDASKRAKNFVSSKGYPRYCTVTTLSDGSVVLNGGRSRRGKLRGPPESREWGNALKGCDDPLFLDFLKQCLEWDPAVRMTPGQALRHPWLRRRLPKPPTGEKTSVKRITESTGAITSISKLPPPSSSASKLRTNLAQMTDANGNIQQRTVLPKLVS
Briefly: Human kinome profiling, DYRK2. It is filed as biochemical. An outline of the steps:
as §1

Series [5] addresses CLK4 (Homo sapiens, UniProt Q9HAZ1). Kind of series: Human kinome profiling, CLK4. It is filed as biochemical. An outline of the steps: as §1

Sequence of CLK3 (P49761 whole entry): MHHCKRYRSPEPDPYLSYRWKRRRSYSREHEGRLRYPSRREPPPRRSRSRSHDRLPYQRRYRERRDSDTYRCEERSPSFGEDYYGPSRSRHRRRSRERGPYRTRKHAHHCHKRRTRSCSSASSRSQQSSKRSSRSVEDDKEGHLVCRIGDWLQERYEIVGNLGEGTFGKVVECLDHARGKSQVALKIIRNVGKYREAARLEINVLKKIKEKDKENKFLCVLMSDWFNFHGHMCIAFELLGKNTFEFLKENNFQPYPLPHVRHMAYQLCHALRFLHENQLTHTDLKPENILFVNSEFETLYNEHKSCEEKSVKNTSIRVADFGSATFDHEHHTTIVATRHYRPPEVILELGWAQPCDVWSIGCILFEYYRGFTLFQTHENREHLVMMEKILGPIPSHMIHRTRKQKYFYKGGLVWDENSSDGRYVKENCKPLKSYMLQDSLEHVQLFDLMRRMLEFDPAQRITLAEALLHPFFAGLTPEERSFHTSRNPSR
Sequence of CLK4 (Q9HAZ1 whole entry): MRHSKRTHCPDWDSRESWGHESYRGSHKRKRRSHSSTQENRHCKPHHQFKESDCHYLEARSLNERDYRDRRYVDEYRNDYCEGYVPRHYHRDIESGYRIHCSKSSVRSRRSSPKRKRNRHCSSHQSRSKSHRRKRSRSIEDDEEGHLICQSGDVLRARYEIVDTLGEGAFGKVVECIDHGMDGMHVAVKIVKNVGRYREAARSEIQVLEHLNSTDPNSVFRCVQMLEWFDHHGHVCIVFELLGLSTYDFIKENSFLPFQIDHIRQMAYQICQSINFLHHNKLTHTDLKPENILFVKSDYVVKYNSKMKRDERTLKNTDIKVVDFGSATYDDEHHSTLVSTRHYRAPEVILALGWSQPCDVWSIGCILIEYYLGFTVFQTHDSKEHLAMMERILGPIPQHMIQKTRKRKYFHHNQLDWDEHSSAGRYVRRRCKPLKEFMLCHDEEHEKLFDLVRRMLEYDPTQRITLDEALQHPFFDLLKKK

What is called IC50 is the point on the concentration scale where inhibition reaches its midpoint. Regarding `Nc1ncnc2c1c(I)cn2[C@@H]1O[C@H](CO)[C@@H](O)[C@H]1O` [5-IT, 5-iodotubercidin], in series [1], the “remaining activity DYRK1A” value is given as less than 10%. Moreover, in series [2], the “proliferation in liver, adipose, muscle and kidney tissue, treated vs control” value is “no significant differences”. The “remaining activity CLK3” value in series [3] (100 nmol/L) is less than 10%. The IC50 in series [3] (read-out: IC50 CLK3, ATP within 15 μmol/L of apparent KM) stood at 195 nM; in series [4] (read-out: IC50 DYRK2, ATP within 15 μmol/L of apparent KM) it was 6 nM; in series [5] (read-out: IC50 CLK4, ATP within 15 μmol/L of apparent KM), 14 nM. Further, the “remaining activity DYRK2” value in series [4] (100 nmol/L) was less than 10%. The “remaining activity CLK4” value in series [5] (100 nmol/L) was less than 10%.
